Assay: Inhibition of yeast alpha-glucosidase pre-incubated for 10 mins followed by pNPG substrate addition and measured every 30 secs for 35 mins
Parameters: species or system Saccharomyces cerevisiae
Outline: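 S. cerevisiae α-glucosidase (enzyme solution 2.0 U/mL) in 100 mM phosphate buffer, pH 7.5, with NaN3. Serial DMSO dilutions, nine concentrations, in triplicate. Preincubated 10 min at 28 °C, then p-NPG added (substrate solution 10 mM). A405 read every 30 s for 35 min. Inhibition taken from rate slope versus enzyme–substrate blanks; IC50 from three-parameter curve fit.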

Structure (SMILES)	IC50 [µM]
C[C@@H]1O[C@@H](Oc2c(-c3ccc(O)cc3)oc3cc(O)cc(O)c3c2=O)[C@H](OC(=O)/C=C/c2ccc(O)cc2)[C@H](O)[C@H]1OC(=O)/C=C/c1ccc(O)cc1	12.9
COc1ccc(-c2oc3cc(O)cc(O)c3c(=O)c2O[C@@H]2O[C@@H](C)[C@H](OC(=O)/C=C\c3ccc(O)cc3)[C@@H](O)[C@H]2OC(=O)/C=C/c2ccc(O)cc2)cc1O	28.2
C[C@@H]1O[C@@H](Oc2c(-c3ccc(O)cc3)oc3cc(O)cc(O)c3c2=O)[C@H](OC(=O)/C=C/c2ccc(O)cc2)[C@H](O)[C@H]1OC(=O)/C=C\c1ccc(O)cc1	16.1
COc1ccc(-c2oc3cc(O)cc(O)c3c(=O)c2O[C@@H]2O[C@@H](C)[C@H](OC(=O)/C=C/c3ccc(O)cc3)[C@@H](O)[C@H]2OC(=O)/C=C/c2ccc(O)cc2)cc1	26.9
COc1ccc(-c2oc3cc(O)cc(O)c3c(=O)c2O[C@@H]2O[C@@H](C)[C@H](OC(=O)/C=C/c3ccc(O)cc3)[C@@H](O)[C@H]2OC(=O)/C=C\c2ccc(O)cc2)cc1	10.1
COc1ccc(-c2oc3cc(O)cc(O)c3c(=O)c2O[C@@H]2O[C@@H](C)[C@H](OC(=O)/C=C\c3ccc(O)cc3)[C@@H](O)[C@H]2OC(=O)/C=C/c2ccc(O)cc2)cc1	6.8
COc1ccc(-c2oc3cc(O)cc(O)c3c(=O)c2O[C@@H]2O[C@@H](C)[C@H](OC(=O)/C=C\c3ccc(O)cc3)[C@@H](O)[C@H]2OC(=O)/C=C\c2ccc(O)cc2)cc1	5.9
C[C@@H]1O[C@@H](Oc2c(-c3ccc(O)cc3)oc3cc(O)cc(O)c3c2=O)[C@H](OC(=O)/C=C\c2ccc(O)cc2)[C@H](O)[C@H]1OC(=O)/C=C/c1ccc(O)cc1	35.3
C[C@H]1O[C@H](O[C@H]2[C@H](O)[C@@H](O)[C@@H](O[C@H]3[C@H](O)[C@@H](O)C(O)O[C@@H]3CO)O[C@@H]2CO)[C@H](O)[C@@H](O)[C@@H]1N[C@H]1C=C(CO)[C@@H](O)[C@H](O)[C@H]1O (some centres undefined) [ACARBOSE]	266

Source: ChEMBL document CHEMBL4330146, “Identification of α-Glucosidase Inhibitors in Machilus litseifolia by Combined Use of High-Resolution α-Glucosidase Inhibition Profiling and HPLC-PDA-HRMS-SPE-NMR” (J Nat Prod, 2019)
